# Results published in article PMC8553955 (Plant Communications, 2021).
# Columns and labels:
# Phelipanche ramosa seeds [1] = test: Germination stimulation activity assay on P. ramosa seeds; conditions: in vivo
# [2] = tested on: A. thaliana htl-3/p35S::GFP-PrKAI2d3 seeds; test: Arabidopsis germination assay, htl-3 complemented with PrKAI2d3; format: in vivo, Arabidopsis thaliana; conditions: Arabidopsis Col-0, htl-3 and the three p35S::GFP-PrKAI2d3 complemented lines; data not shown
# Procedure, shortened: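 After-ripened (≥6 weeks), surface-sterilized seeds were suspended in 1 mM HEPES pH 7.5 at 10 mg/mL and dispensed at about 20–25 seeds per well. Stimulant (GR24 isomers) or DMSO control was added. Plates were incubated either 5 days at 25°C in darkness or, for thermo-inhibition, 7 days at 32–34°C under constant light (10 μmol m−2 s−1). Germination was scored as radicle protrusion. Groups were compared by Kruskal–Wallis.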
# PrKAI2d3 [3] = test: Thermostability of PrKAI2d3 by nanoDSF; format: binding, Phelipanche ramosa; conditions: PrKAI2d3 at 10 μM, ligands at 100 μM
# Procedure, shortened: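 Protein at about 10 μM in PBS (100 mM phosphate pH 6.8, 150 mM NaCl) was mixed with ligand or no ligand. Intrinsic fluorescence (350/330 nm ratio) was recorded over a 1°C/min temperature ramp at 55% excitation. Apparent Tm was taken from the first derivative of the ratio curve.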
# Phelipanche ramosa seeds [4] = test: Inhibition of P. ramosa germination stimulation induced by GR24 or 2-PEITC; format: in vivo
# Procedure, shortened: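 Seeds from a genetic-group-1 population were surface-sterilized and conditioned in darkness at 21°C. Germination was stimulated with 10 nM (±)-GR24 or 100 nM 2-PEITC in the presence of test compound. Maximum inhibition and IC50 were derived from the response.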
# Striga hermonthica seeds = test: Germination stimulation activity assay on S. hermonthica seeds; format: in vivo
# Procedure, shortened: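 Surface-sterilized seeds were conditioned in darkness at 30°C. Compounds were dissolved at 10 mM in DMSO, serially diluted in water/DMSO 9:1, and applied at 10−13 to 10−6 M (final water/DMSO 99:1). Controls were 1% DMSO (negative) and 1 μM (±)-GR24 (positive). Germination was expressed relative to the positive control in each assay, with at least three repeats. EC50 came from a four-parameter logistic fit.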
# [5] = tested on: A. thaliana htl-3/ShHTL7 seeds; test: Arabidopsis germination assay, htl-3 expressing ShHTL7; format: in vivo
# [6] = tested on: pea (Pisum sativum) shoot branching; test: Pea shoot branching assay; format: in vivo; conditions: direct injection in the stem, 100 μM, rms1-10
# rice (Oryza sativa) = conditions: high concentration (50 μM); ref Nakamura et al., 2013; cited from earlier work
# PrKAI2d3 [7] = test: Enzymatic assays with profluorescent probes and p-nitrophenyl acetate; format: biochemical, Phelipanche ramosa
smiles,measurement,setting,value
"S=C=NCCc1ccccc1 [2-PEITC, phenethyl isothiocyanate]",Seeds of P. ramosa fold less sensitive than to (±)-GR24,Phelipanche ramosa seeds [1],approximately 10 000 fold
same,sensitivity of germination in words,[2],insensitive
same,apparent melting temperature (Tm),PrKAI2d3 [3],45.1 °C
"CC1=CC(=O)CC(C)(C)[C@@]1(O)/C=C/C(C)=C\C(=O)O [ABA, abscisic acid]",IC50,Phelipanche ramosa seeds [4]; 2-PEITC (100 nM),34 nM
same,IC50,Phelipanche ramosa seeds [4]; GR24 (10 nM),100 nM
"CC1=CC(O)OC1=O [D-OH, 4-Hydroxy-2-methylbut-2-en-4-olide]",EC50,Striga hermonthica seeds,1200 nM
same,EC50,[5],3100 nM
same,"effect on branching control in pea, in words",[6],no effect on branching control
same,"bioactivity in rice, in words",rice (Oryza sativa),bioactive
"CC(=O)Oc1ccc([N+](=O)[O-])cc1 [p-NPA, para-nitrophenyl acetate]","PrKAI2d3 hydrolase activity with generic substrate, in words",PrKAI2d3 [7],no hydrolytic activity was detected
